Assay outcomes as filed in PubChem.
Kir21 block = Kir2.1 (mouse) channel inhibition. P35561. HEK293-Kir2.1, FluxOR thallium flux fluorescence; hits give low values. B-score at 10 µM. 310,000 compounds, 0.85% hits;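 active = fluorescence ratio B-score at or below minus 3 SD of library scores, with starting-brightness B-score within 2 SD, cut at about -4.2 in these data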;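 also: channel flux triggered by added potassium and thallium sulfate stimulus; B-score of peak minus minimum fluorescence over baseline after thallium stimulus; more negative B-score means stronger Kir2.1 block with less thallium influx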
KCNK9 inh = blocks the human KCNK9 two-pore domain potassium channel; Q9NPC2; HEK293 KCNK9, FluxOR thallium flux fluorescence; hits give low values; B-score at 10 µM; 310,000 compounds, 1.2% hits;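 active = ratio B-score over 3 SD below the library mean, with starting fluorescence within 5 SD of its mean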;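 also: negative B-score means less thallium flux so channel inhibition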
KCNQ1 block = human KCNQ1 channel inhibition | CHO-K1 KCNQ1, FluxOR thallium flux fluorescence; hits give high values | AID 2642 | 310,000 compounds, 1.3% hits | P51787 | B-score at 10 µM;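 active = compounds whose thallium flux B-score, printed positive for inhibition, exceeds three library SD while starting fluorescence stays within three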;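 also: channel opened by potassium depolarization with thallium stimulus after 20 min compound exposure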
Target sequence (P51787 whole entry, looked up): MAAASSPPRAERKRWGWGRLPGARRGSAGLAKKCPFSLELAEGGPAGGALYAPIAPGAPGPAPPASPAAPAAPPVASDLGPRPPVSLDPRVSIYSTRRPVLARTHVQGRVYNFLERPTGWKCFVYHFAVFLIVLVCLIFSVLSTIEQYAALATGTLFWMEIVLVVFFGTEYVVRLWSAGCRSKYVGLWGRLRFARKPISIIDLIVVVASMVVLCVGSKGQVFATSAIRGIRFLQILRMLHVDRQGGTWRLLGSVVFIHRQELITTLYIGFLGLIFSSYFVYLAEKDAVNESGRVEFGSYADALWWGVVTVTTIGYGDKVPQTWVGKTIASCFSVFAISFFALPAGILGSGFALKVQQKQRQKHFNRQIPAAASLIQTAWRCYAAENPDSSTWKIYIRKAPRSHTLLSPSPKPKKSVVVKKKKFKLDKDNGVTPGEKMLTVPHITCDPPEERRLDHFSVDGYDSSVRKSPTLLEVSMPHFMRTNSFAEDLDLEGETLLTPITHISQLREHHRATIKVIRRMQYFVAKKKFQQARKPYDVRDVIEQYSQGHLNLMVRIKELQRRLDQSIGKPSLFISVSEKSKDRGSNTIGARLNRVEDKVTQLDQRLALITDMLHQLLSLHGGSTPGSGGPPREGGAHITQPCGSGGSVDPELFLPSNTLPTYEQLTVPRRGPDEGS
hERG rescue = shields human hERG channel from block by proarrhythmic agents; Q12809; 310,000 compounds, 0.51% hits; activation (rescue from dofetilide block), less the hit threshold, % at 10 µM; CHO-hERG, FluxOR thallium flux, dofetilide IC70 present;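 active = activation above the mean of controls blocked by dofetilide plus 5 SD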;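 also: thallium influx through hERG after potassium depolarization seen as dye fluorescence rise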
KCNK3 inh = human KCNK3 channel inhibition, primary screen; B-score at 10 µM; AID 602410; CHO-KCNK3 thallium flux, FluxOR fluorescence; hits give low values; 340,000 compounds, 0.84% hits;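 active = B-score under library mean minus 4 SD, starting fluorescence ratio at most library mean plus 5 SD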;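 also: more negative B-score means stronger inhibition of thallium flux through KCNK3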
KCNQ1 act = potentiates or activates the human KCNQ1 potassium channel; AID 2648; B-score at 10 µM; CHO-K1 KCNQ1, thallium flux FluxOR fluorescence; hits give high values; 310,000 compounds, 0.35% hits; P51787;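 active = fluorescence ratio B-score, a plate-corrected score, at least three library SD, with initial intensity B-score within 5 SD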
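Medium – assay buffer, equal DMSO in all wells · Material – CHO-K1 cell line with stable KCNQ1 potassium channel expression · Signal – kinetic FluxOR thallium fluorescence, 10-s 1-Hz baseline, 110-s post-stimulus read · Compound – single concentration per compound, DMSO matched to controls · Schedule – 37 °C overnight plating, 90-min dark dye load, 20-min compound pretreatment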
KCNQ1 inh valid = confirmation of human KCNQ1 potassium channel inhibitors; shares compounds with KCNQ1 block; KCNQ1 cell line, FluxOR thallium flux fluorescence; inhibition, % at 10 µM; 1,600 compounds, 93% hits;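 active = primary screen active, with duplicate mean exceeding buffer control mean plus 3 SD of buffer wells, cut at about 28% in these data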
CHO KCNQ1 ctr = activity in parental CHO cells lacking KCNQ1. shares compounds with KCNQ1 block. parental CHO-K1, FluxOR thallium flux fluorescence ratio; hits give low values; zero means no signal rise above baseline. fluorescence ratio (Tl flux) at 10 µM. 1,600 compounds, 21% hits;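 active = mean of duplicate thallium-flux fluorescence ratios in parental host cells more than 5 SD below the buffer control mean, cut at about 0.38 in these data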;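 also: ratio is peak minus minimum fluorescence divided by baseline fluorescence; actives read low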
KCNQ1 ephys val = blocks human KCNQ1 current in automated patch clamp; KCNQ1-CHO cells; 490 compounds, 20% hits; calls only at 10 µM; shares compounds with KCNQ1 block;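 active = KCNQ1 current drop exceeding 3 SD of negative control wells, seen in both duplicate runs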;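 also: steady state current during a 2 s step from -80 to +40 mV; negative values mean current inhibition and positive values mean potentiation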
KCNQ2 spec = selectivity of KCNQ1 inhibitors: inhibition of rat KCNQ2 channel; shares compounds with KCNQ1 block; KCNQ2 cells, FluxOR thallium flux fluorescence; inhibition, % at 10 µM; 1,600 compounds, 71% hits; AID 651746;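 active = mean percent inhibition of the KCNQ2 thallium signal more than 5 SD above the buffer-only control wells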;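 also: KCNQ2 expressed in CHO cells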
KCNQ1-KCNE1 inh = human KCNQ1/KCNE1 inhibition in KCNQ1 specificity screen; shares compounds with KCNQ1 block; KCNQ1/KCNE1 cells, FluxOR thallium flux fluorescence; inhibition, % at 10 µM; 1,600 compounds, 77% hits; AID 652147;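 active = mean percent inhibition of duplicate wells above the buffer-only control mean plus 3 SD of those controls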
KCNK9 inh conf = confirmation of human KCNK9 potassium channel inhibitors | shares compounds with KCNK9 inh | HEK293 KCNK9 cells, FluxOR thallium flux fluorescence | inhibition, % at 10 µM | 4,900 compounds, 43% hits;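 active = thallium signal inhibited by more than 5 SD of the compound-free buffer control wells, on both duplicate plates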
Kir21 sel = tests whether KCNK9 modulators also affect mouse Kir2.1; Kir2.1 cells, FluxOR thallium flux fluorescence; AID 492993; 4,900 compounds, 4% hits; shares compounds with KCNK9 inh; inhibition, % at 10 µM;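 active = thallium signal drop more than 5 SD beyond the mean of the no-compound control wells, seen in both duplicate plates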;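 also: signal is fluorescence rise after thallium addition divided by baseline fluorescence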
HEK293 Tl ctr = second check of KCNK9 modulator effects in non-induced HEK293 cells; shares compounds with KCNK9 inh; FluxOR thallium flux; inhibition, % at 10 µM; 4,900 compounds, 40% hits;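 active = thallium signal drop beyond 5 SD of the untreated control mean, on both duplicate plates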
KCNK3 confirm = human KCNK3 channel inhibition, confirmation assay. 2,400 compounds, 99% hits. ratio percent of control, % at 10 µM. AID 651638. shares compounds with KCNK3 inh. CHO-KCNK3 thallium flux, FluxOR fluorescence; 0% buffer, 100% carvedilol maximal block;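 active = ratio percent of control, averaged over triplicates, above buffer control mean plus 5 SD, cut at about 64% in these data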;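 also: ratio is the fluorescence rise from min to max over baseline after thallium stimulus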
KCNK3 noninduced = counter-screen for KCNK3 inhibitors: effect in non-induced cells; shares compounds with KCNK3 inh; non-induced KCNK3 parental cells, FluxOR thallium flux; hits give low values; thallium flux ratio (lower = more inhibition) at 10 µM; 2,400 compounds, 40% hits;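 active = thallium flux ratio, averaged over three wells, more than 5 SD below the buffer control mean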;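 also: host cells are CHO cells without KCNK3 induction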
Of the large screens only hits and unclear results are named; the others gave an inactive call (follow-up assays come after a bar, where shown). Sampled rows, rich in hits. Any-hit rate of the full collection: about 3.7%.

Cc1ccsc1CNCCc1ccccc1F	none
CC1=CC(=O)OC2CC3OC4C[C@@H](C)C5OC6CC7O[C@]8(C)C/C=C\C9OC%10CC%11OC(CC(C)CO)CC(O)[C@]%11(C)OC%10CC9OC8C[C@]7(C)O[C@]6(C)CCC5OC4C[C@]3(C)OC12 (some centres undefined)	none
CCCCn1c(=O)c(C=Nc2cc([N+](=O)[O-])ccc2OC)c(O)n(CCCCl)c1=O	none
O=C(COc1ccccc1Cl)N1CCCC(N2CCN(c3ccc(F)cc3)CC2)C1 (centres undefined)	none | KCNK9 inh conf inactive | Kir21 sel inactive | HEK293 Tl ctr inactive
CC[C@@H]1C=CC=CC[C@H](C)[C@@H](O)[C@@H](C)C(=O)[C@H](C)[C@@H](O)[C@H](C)C(=O)[C@H](C)[C@@H](O)[C@H](C)C=CC(=O)O[C@H]2[C@@H](C)[C@@H](CC1)O[C@@]1(CC[C@@H](C)[C@@H](C[C@H](C)O)O1)[C@@H]2C	none (no result: KCNK3 inh)
CCCCn1c(=O)c(C(=O)NCc2ccc(Cl)cc2)c(O)c2ccccc21	none
O=C(c1ccc(Cl)cc1)C1CCCN(Cc2ccc3ncccc3c2)C1 (centres undefined)	none | KCNK9 inh conf inactive | Kir21 sel inactive | HEK293 Tl ctr inactive
O=C1NC(=O)N(Cc2cccs2)C(=O)/C1=C/c1ccc(N2CCOCC2)cc1	none
COc1ccc(OCC(=O)N2CCCC(N3CCN(c4ccccc4C)CC3)C2)cc1 (centres undefined)	none | KCNK9 inh conf inactive | Kir21 sel inactive | HEK293 Tl ctr inactive
COP(=O)(/C=C(\Cl)c1ccccc1)/C=C(\Cl)c1ccccc1	none
CC(C)CCC1(CCO)C(=O)NC(=S)NC1=O	none (no result: Kir21 block, KCNK9 inh, KCNQ1 block, hERG rescue, KCNQ1 act)
O=C(c1ccc(Cl)cc1)C1CCCN(Cc2cccc3cnccc23)C1 (centres undefined)	none | KCNK9 inh conf inactive | Kir21 sel inactive | HEK293 Tl ctr inactive
O=C(c1ccc2c(c1)N(Cc1ccc(F)cc1)CCS2)N1CCC2(CC1)OCCO2	none | KCNK9 inh conf inactive | Kir21 sel inactive | HEK293 Tl ctr inactive
CC(C)(C)C(=O)C(Oc1ccc(Cl)cc1)n1cncn1 (centres undefined)	none (no result: Kir21 block, KCNK9 inh, KCNQ1 block, hERG rescue, KCNQ1 act)
COc1ccc(C(CNC(=O)c2ccc3c(c2)CCC3)N(C)C)cc1 (centres undefined)	none
COc1cccc(NP(=O)(Oc2ccccc2Cl)Oc2ccccc2Cl)c1	KCNK9 inh -10.1 | KCNK9 inh conf 38.5% | Kir21 sel inactive | HEK293 Tl ctr 38.0%
COc1cc(CNCCc2c[nH]c3ccccc23)cc(OC)c1	none
Cc1ccc(N2C(=O)NC(=O)/C(=C\c3cnc(-c4ccccc4)nc3)C2=O)cc1	none
N#Cc1ccccc1OCC(=O)N1CCN(CC(=O)Nc2ccc(F)cc2)CC1	none (no result: Kir21 block, KCNK9 inh, KCNQ1 block, hERG rescue, KCNQ1 act)
CSc1ccc(CN2CCN(c3ccccc3C)CC2)cc1	none | KCNK9 inh conf inactive | Kir21 sel inactive | HEK293 Tl ctr inactive
CC(C)n1c(=O)c(C=Nc2cccc([N+](=O)[O-])c2)c(O)n(CCc2ccccc2)c1=O	none | KCNK9 inh conf inactive | Kir21 sel inactive | HEK293 Tl ctr inactive
CN1C(=O)C(=Cc2ccc(N3CCCCCC3)o2)C(=O)N(C)C1=S	none (no result: Kir21 block, KCNK9 inh, KCNQ1 block, hERG rescue, KCNQ1 act)
COc1ccccc1OCC(=O)N1CCCC(N2CCN(c3ccc(F)cc3)CC2)C1 (centres undefined)	none | KCNK9 inh conf inactive | Kir21 sel inactive | HEK293 Tl ctr inactive
Cc1ccc2c(CN3CC=C(c4ccccc4)CC3)cc(=O)oc2c1C	none | KCNK9 inh conf inactive | Kir21 sel inactive | HEK293 Tl ctr inactive
O=C1NC(=O)C2(Cc3cc([N+](=O)[O-])ccc3N3CCN(C(=O)c4ccccc4)CC32)C(=O)N1 (centres undefined)	none
CCCCCCn1c(=O)c(C(=O)Nc2c(C)n(C)n(-c3ccccc3)c2=O)c(O)c2ccccc21	none | KCNK9 inh conf inactive | Kir21 sel inactive | HEK293 Tl ctr inactive
O=C(c1ccc2c(c1)OCO2)C1CCCN(Cc2ccc(F)c(F)c2)C1 (centres undefined)	none
O=C(Nc1nccs1)c1c(O)c2c(n(Cc3ccco3)c1=O)CCCC2	KCNK9 inh -8.19, KCNQ1 block 6 | KCNK9 inh conf 43.5% | Kir21 sel inactive | HEK293 Tl ctr 35.5%
Brc1cc2c(cc1CN1CCN(c3ccccc3)CC1)OCCO2	none | KCNK9 inh conf inactive | Kir21 sel inactive | HEK293 Tl ctr inactive
Cc1cccc(C(=O)Nc2ccc(Cl)cc2C(=O)c2ccccc2)c1	KCNK9 inh -8.44 | KCNK9 inh conf 32.5% | Kir21 sel inactive | HEK293 Tl ctr 31.0%
c1ccc(CCCN2CCN(CCOC(c3ccccc3)c3ccccc3)CC2)cc1	none | KCNK9 inh conf inactive | Kir21 sel inactive | HEK293 Tl ctr inactive
CCCCN(Cc1ccccc1)C1CCN(CCc2ccccc2)CC1	none | KCNK9 inh conf inactive | Kir21 sel inactive | HEK293 Tl ctr inactive
Cc1ccc(OCC(=O)N2CCCC(N3CCN(c4ccc(F)cc4)CC3)C2)cc1 (centres undefined)	none
Cc1cccc(C2=NCC(=O)N(CC(=O)NCc3ccco3)c3sc4c(c32)CCCC4)c1	KCNK9 inh -11 | KCNK9 inh conf 41.0% | Kir21 sel inactive | HEK293 Tl ctr 30.5%
Oc1ccccc1CN(CCc1ccccc1)Cc1ccccc1	KCNK9 inh -7.93, KCNQ1 block 9, KCNK3 inh -8.93 | KCNQ1 inh valid 108.0 | CHO KCNQ1 ctr inactive | KCNQ1 ephys val inactive | KCNQ2 spec 97.3% | KCNQ1-KCNE1 inh 129.5% | KCNK3 confirm 120.0 | KCNK3 noninduced 0.135
